Consider two compounds from article PMC7017412 (ACS Omega, 2020).

Residue numbers refer to the chain shown, from its start.

The target of assay [1] is T1, WT hTMPK (Homo sapiens, UniProt P23919).
T1 sequence (P23919 1-212): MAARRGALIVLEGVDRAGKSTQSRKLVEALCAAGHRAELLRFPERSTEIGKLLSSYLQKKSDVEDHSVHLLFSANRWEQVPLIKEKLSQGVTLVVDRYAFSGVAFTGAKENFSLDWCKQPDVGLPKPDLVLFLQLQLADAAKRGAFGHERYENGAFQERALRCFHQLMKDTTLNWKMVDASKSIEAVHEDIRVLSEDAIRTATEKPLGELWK
In kind it is binding. Particulars: WT–AZTMP, 2 mM ADP, Ile184δ1 CPMG RD. The method, boiled down:
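Ile184δ1 CHD2 methyl 1H CPMG dispersion was run at 34 °C on a WT–AZTMP sample with 2 mM ADP, in pH 6.9 MES/MgCl2 D2O buffer. Trelax was 40 ms with ncyc 1–78. pa and kex were fitted by grid search to the full exchange equation, and koff was derived from them. Errors are ±2 standard error from 100 bootstrap resampled datasets.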

The target in assay [2] is T2, F105Y hTMPK (Homo sapiens, UniProt P23919, F105Y).
T2 sequence (P23919 1-212 F105Y): T1 sequence (P23919 1-212) with F105Y
Put plainly: ADP binding constants by two-dimensional NMR lineshape fitting of ADP titration. Particulars: for Kd / koff: 34 °C, pH 6.9. The method, boiled down: (§1)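 ILV methyl-labelled (13CH3/13CHD2) His-tagged hTMPK was expressed in E. coli and purified by cobalt affinity and cation exchange. Samples were in D2O with 20 mM MES, 150 mM NaCl, 10 mM MgCl2, 1 mM DTT, pH 6.9, plus 2 mM TMP or AZTMP. Protein was WT 0.8 mM and F105Y 0.4 mM. ADP was titrated at 0–2.4 ligand:protein across a 1H–13C HMQC series at 34 °C. KD and koff came from 2D lineshape fitting of five shifting methyl peaks (2-state model) with bootstrap errors.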

In assay [3] the target is T1, WT hTMPK. Described as above. Particulars: for Kd / koff: 34 °C, pH 6.9. The method, boiled down:
as §1

For the next assay, the system named is TMPK from yeast (ScTMPK). Particulars: cited from earlier work.
Assay [4] has as its target T2, F105Y hTMPK. Particulars: cited from earlier work.
The target in assay [5] is T1, WT hTMPK. Particulars: cited from earlier work.

With `Nc1ncnc2c1ncn2[C@@H]1O[C@H](COP(=O)(O)OP(=O)(O)O)[C@@H](O)[C@H]1O` [ADP], the “koff estimated from kex and pa” value at WT hTMPK [1] was 31 ± 5.1 s^–1. Also, the Kd stood at 4.4 ± 1.7 µM at F105Y hTMPK [2] (ADP binding to F105Y hTMPK with 2 mM AZTMP bound), 4.2 ± 1.3 µM at F105Y hTMPK [2] (ADP binding to F105Y hTMPK with 2 mM TMP bound), 15 ± 1 µM at WT hTMPK [3] (ADP binding to WT hTMPK with 2 mM AZTMP bound) and 15 ± 2.1 µM on WT hTMPK [3] (ADP binding to WT hTMPK with 2 mM TMP bound). For the same compound, the koff is given as 0.20 ± 0.9 s^–1 at F105Y hTMPK [2] (ADP off-rate from F105Y hTMPK with 2 mM AZTMP bound), 2.7 ± 0.8 s^–1 at F105Y hTMPK [2] (ADP off-rate from F105Y hTMPK with 2 mM TMP bound), 24 ± 0.8 s^–1 on WT hTMPK [3] (ADP off-rate from WT hTMPK with 2 mM AZTMP bound) and 12 ± 0.7 s^–1 at WT hTMPK [3] (ADP off-rate from WT hTMPK with 2 mM TMP bound). Also, the “reduced ADP off-rate (koff) with AZTMP bound relative to TMP bound” value at F105Y hTMPK [2] (F105Y hTMPK) is given as 15 fold. The “faster ADP off-rate (koff) with AZTMP bound than with TMP bound” value at WT hTMPK [3] (WT hTMPK) was determined as 2 fold.
For `Cc1cn([C@H]2C[C@H](O)[C@@H](COP(=O)(O)O)O2)c(=O)[nH]c1=O` [TMP, thymidine monophosphate], the kCAT in the assay with TMPK from yeast (ScTMPK) was 35 s^–1; at F105Y hTMPK [4] (F105Y hTMPK, substrate phosphorylation) it was 0.17 s^–1; at WT hTMPK [5] (substrate phosphorylation) it was 0.73 s^–1. In addition, the Km at F105Y hTMPK [4] (F105Y hTMPK) is 4.2 µM; at WT hTMPK [5] it was 6.3 µM. The “reduction of activity toward TMP by Phe105Tyr mutation” value on F105Y hTMPK [4] (F105Y vs WT hTMPK) is listed as 4 fold.

For orientation: Kd means the concentration at which binding is half-saturated. A high value points to lower affinity. One may read the Km as the substrate concentration at which the rate is half of its maximum.
